Assay results from ChEMBL document CHEMBL2021866, “Design, synthesis, and pharmacological evaluation of benzamide derivatives as glucokinase activators” (Bioorg Med Chem, 2012).

Experiments:
[1] = target: T1, Hexokinase-4 (Homo sapiens) (UniProt P35557); test: Activation of human recombinant glucokinase expressed in Escherichia coli BL21(DE3) coexpressing G6PDH assessed as glucose 6-phosphate formation by spectrometric analysis relative to control
T1 sequence (whole entry): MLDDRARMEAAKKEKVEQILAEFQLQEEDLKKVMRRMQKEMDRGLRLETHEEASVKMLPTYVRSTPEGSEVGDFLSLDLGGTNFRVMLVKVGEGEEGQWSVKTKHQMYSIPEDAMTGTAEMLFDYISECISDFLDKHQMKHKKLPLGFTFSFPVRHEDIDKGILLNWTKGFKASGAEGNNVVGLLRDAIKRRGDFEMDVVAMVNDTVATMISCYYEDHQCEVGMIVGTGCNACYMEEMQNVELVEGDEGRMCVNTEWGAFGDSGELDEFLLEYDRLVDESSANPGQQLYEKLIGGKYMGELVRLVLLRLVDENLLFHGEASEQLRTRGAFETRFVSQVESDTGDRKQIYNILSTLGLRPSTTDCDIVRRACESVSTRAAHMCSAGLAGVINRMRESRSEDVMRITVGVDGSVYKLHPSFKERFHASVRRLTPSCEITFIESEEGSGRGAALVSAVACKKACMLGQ
Procedure, shortened: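 N-terminal His6-tagged human GK, expressed in E. coli BL21(DE3), purified on Ni-NTA. NADPH formation followed as rate of A340. Fold activation taken against DMSO control (100%), and maximum fold reported.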

Hexokinase-4 = target: T2, Hexokinase-4 (Homo sapiens, UniProt P35557); test: Activation of human recombinant glucokinase expressed in Escherichia coli BL21(DE3) coexpressing G6PDH assessed as glucose 6-phosphate formation by spectrometric analysis
T2 sequence (P35557 whole entry): T1 sequence (whole entry)

Mus musculus = test: Hypoglycemic activity in ICR mouse assessed as reduction in blood glucose level at 10 mg/kg, po measured within 1 hr relative to control; type: functional; set-up: scale not given: the % may be the effect or the level left
Procedure, shortened: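 Male ICR mice, 8 weeks old, on a reversed light cycle, were fasted 2 h with water allowed and grouped by body weight. They were dosed orally with 10 mg/kg or with vehicle (0.5% carboxymethylcellulose). Blood glucose was tracked, with ΔBG taken from 0 min, and reduction expressed against vehicle within 1 h. Mean ± SEM, n = 6.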

[2] = Cmax in ICR mouse at 20 mg/kg, po; type: ADME, organism-based; set-up: dose 20 mg/kg, route oral; conditions: in vivo
Procedure, shortened: (§1)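 Mice received a single iv dose of 10 mg/kg or a single po dose of 20 mg/kg. Vehicle was DMSO, tween-80 and normal saline. Plasma concentration–time data gave CL, Vss and t1/2 from the iv arm, and Cmax, Tmax, AUC0-∞ and F from the po arm. Values are the average of three runs.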

[3] = Volume of distribution at steady state in ICR mouse at 10 mg/kg, iv; type: ADME, organism-based; set-up: dose 10 mg/kg, route intravenous; conditions: in vivo, read-out: Vdss; procedure, shortened: as §1
[4] = Oral bioavailability in ICR mouse at 20 mg/kg; type: ADME, organism-based; conditions: in vivo; procedure, shortened: as §1
[5] = Tmax in ICR mouse at 20 mg/kg, po; type: ADME, organism-based; set-up: dose 20 mg/kg, route oral; conditions: in vivo; procedure, shortened: as §1
[6] = AUC (0 to infinity) in ICR mouse at 20 mg/kg, po; type: ADME, organism-based; set-up: time infinity, dose 20 mg/kg, route oral; conditions: plasma; procedure, shortened: as §1
[7] = Clearance in ICR mouse at 10 mg/kg, iv; type: ADME, organism-based; set-up: dose 10 mg/kg, route intravenous; conditions: in vivo; procedure, shortened: as §1
[8] = Half life in ICR mouse at 10 mg/kg, iv; type: ADME, organism-based; set-up: dose 10 mg/kg, route intravenous; conditions: in vivo; procedure, shortened: as §1
[9] = target: T1, Hexokinase-4 (Homo sapiens); test: Ratio of EC50 for GK50 to compound for activation of human recombinant glucokinase expressed in Escherichia coli BL21(DE3) coexpressing G6PDH assessed as glucose 6-phosphate formation by spectrometric analysis
Procedure, shortened: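 EC50 obtained in the same G6PDH-coupled A340 assay of His6-tagged human GK, with GK50 run in parallel. Six compound concentrations per curve, and fold activity over DMSO control fitted to a four-parameter logistic sigmoid. Values are means of three independent experiments.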

SMILES | fold change (FC) [1] | EC50 (Hexokinase-4) [nM] | other results
CC(C)=CCOc1cc(Oc2ccc(S(=O)(=O)N3CC[C@H](F)C3)cc2)cc(C(=O)Nc2nccs2)c1 | 1.9 | 52.3 | 
CC(C)=CCOc1cc(Oc2ccc(S(=O)(=O)C3CC3)cc2)cc(C(=O)Nc2cnc(C)cn2)c1 | 1.6 | 165 | 
CC(C)=CCOc1cc(Oc2ccc(S(=O)(=O)N3CCOCC3)cc2)cc(C(=O)Nc2cc(C)n(C)n2)c1 | 1.5 | 95.1 | 
CC(C)=CCOc1cc(Oc2ccc(S(=O)(=O)N3CC[C@H](F)C3)cc2)cc(C(=O)Nc2ncc(F)s2)c1 | 2.2 | 44.8 | Activity (Mus musculus): 8.1%; Cmax [2]: 1090 ng/mL; Vd [3]: 1.2 L/kg; bioavailability [4]: 9.5%; Tmax [5]: 1 h; AUC(0-inf) [6]: 1790 ng·h/mL; clearance [7]: 17.8 mL/min/kg; half-life [8]: 5.9 h
CC(C)=CCOc1cc(Oc2ccc(S(=O)(=O)C3CC3)cc2)cc(C(=O)Nc2nccn3ccnc23)c1 |  | > 1000 | 
CC(C)=CCOc1cc(Oc2ccc(S(=O)(=O)C3CC3)cc2)cc(C(=O)Nc2ncc(F)s2)c1 | 1.8 | 47.7 | 
CC(C)=CCOc1cc(Oc2ccc(S(=O)(=O)C3CC3)cc2)cc(C(=O)NC2=NC(=O)CS2)c1 | 1.5 | 120 | 
CC(C)=CCOc1cc(Oc2ccc(S(=O)(=O)C3CC3)cc2)cc(C(=O)Nc2nccs2)c1 | 2.4 | 28.3 | Activity (Mus musculus): 5.5%; Cmax [2]: 15800 ng/mL; Ratio EC50 [9]: 8; Vd [3]: 0.28 L/kg; bioavailability [4]: 38.6%; Tmax [5]: 1 h; AUC(0-inf) [6]: 39800 ng·h/mL; clearance [7]: 3.33 mL/min/kg; half-life [8]: 2.3 h
CC(C)=CCOc1cc(Oc2ccc(S(=O)(=O)N3CC4CCC(C3)O4)cc2)cc(C(=O)Nc2cc(C)n(C)n2)c1 | 1.5 | 144 | 
CC(C)=CCOc1cc(Oc2ccc(S(=O)(=O)N3CC[C@H](F)C3)cc2)cc(C(=O)Nc2cc(C)n(C)n2)c1 | 1.9 | 63.1 | 
CC(C)=CCOc1cc(Oc2ccc(S(=O)(=O)N3C[C@@H](C)O[C@@H](C)C3)cc2)cc(C(=O)Nc2nccs2)c1 | 1.5 | 62.6 | 
CC(C)=CCOc1cc(Oc2ccc(S(=O)(=O)N3CC[C@H](F)C3)cc2)cc(C(=O)Nc2ccn(C)n2)c1 | 2.1 | 83.5 | 
CC(C)=CCOc1cc(Oc2ccc(S(=O)(=O)C3CC3)cc2)cc(C(=O)Nc2cc(C)n(C)n2)c1 | 1.5 | 90.1 | 
CC(C)=CCOc1cc(Oc2ccc(S(=O)(=O)N3C[C@@H](C)O[C@@H](C)C3)cc2)cc(C(=O)Nc2ncc(F)s2)c1 | 1.7 | 65.4 | 
CC(C)=CCOc1cc(Oc2ccc(S(=O)(=O)N3CC4CCC(C3)O4)cc2)cc(C(=O)Nc2ccn(C)n2)c1 | 1.7 | 242 | 
CC(C)=CCOc1cc(Oc2ccc(S(=O)(=O)N3C[C@@H](C)O[C@@H](C)C3)cc2)cc(C(=O)Nc2cc(C)n(C)n2)c1 | 1.6 | 44.8 | 
COC1CCN(S(=O)(=O)c2ccc(Oc3cc(OCC=C(C)C)cc(C(=O)Nc4ncc(F)s4)c3)cc2)CC1 | 1.7 | 64.6 | 
CC(C)=CCOc1cc(Oc2ccc(S(=O)(=O)N3C[C@@H](C)O[C@@H](C)C3)cc2)cc(C(=O)Nc2ccn(C)n2)c1 | 1.8 | 265 | 
CC(C)=CCOc1cc(Oc2ccc(S(=O)(=O)N3CCOCC3)cc2)cc(C(=O)Nc2ncc(F)s2)c1 | 1.8 | 52 | 
CC(C)=CCOc1cc(Oc2ccc(S(=O)(=O)N3CC4CCC(C3)O4)cc2)cc(C(=O)Nc2nccs2)c1 | 1.7 | 101 | 
CC(C)=CCOc1cc(Oc2ccc(S(=O)(=O)N3CCOCC3)cc2)cc(C(=O)Nc2ccn(C)n2)c1 | 3 | 297 | 
CC(C)=CCOc1cc(Oc2ccc(S(=O)(=O)N3CC4CCC(C3)O4)cc2)cc(C(=O)Nc2ncc(F)s2)c1 | 1.9 | 78 | 
CC(C)=CCOc1cc(Oc2ccc(S(=O)(=O)C3CC3)cc2)cc(C(=O)Nc2nc(-c3ccc(F)cc3)cs2)c1 | 0.9 | 250 | 
COC1CCN(S(=O)(=O)c2ccc(Oc3cc(OCC=C(C)C)cc(C(=O)Nc4ccn(C)n4)c3)cc2)CC1 | 1.7 | 491 | 
COC1CCN(S(=O)(=O)c2ccc(Oc3cc(OCC=C(C)C)cc(C(=O)Nc4cc(C)n(C)n4)c3)cc2)CC1 | 1.8 | 460 | 
CC(C)=CCOc1cc(Oc2ccc(S(=O)(=O)C3CC3)cc2)cc(C(=O)Nc2nc(C(C)(C)C)cs2)c1 | 0.7 | 890 | 
CC(C)=CCOc1cc(Oc2ccc(S(=O)(=O)N3CCOCC3)cc2)cc(C(=O)Nc2nccs2)c1 | 2.1 | 48 | 
COC1CCN(S(=O)(=O)c2ccc(Oc3cc(OCC=C(C)C)cc(C(=O)Nc4nccs4)c3)cc2)CC1 | 1.7 | 90.4 | 
